Test results as given in paper PMC11252475 (Acta Pharmaceutica Sinica. B, 2024).

Columns and labels:
NaV1.5 = NaV1.5 (Homo sapiens, UniProt Q14524); assay: Cell membrane chromatography; format: binding; settings: capacity factor k′; reflects potential cardiac toxicity; k′ < 0 labeled as 0
rats [1] = assay: Cutaneous trunci pinprick model; format: in vivo, rat; settings: 62.3 mmol/L, subcutaneous
How it was run: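 Male SD rats under 1%–3% isoflurane had about 6 cm × 6 cm of back shaved, swabbed with alcohol and split into four areas. Test compound (62.3 mmol/L) was given by s.c. infiltration. Pinprick scored 1 for no response and 0 for response. Duration ran from onset to expiration, expressed as mean-score MPE. Effective block was ≥50% MPE; complete block was 100% MPE.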

rats [2] = assay: Sciatic nerve block model; format: in vivo, rat; settings: 62.3 mmol/L near sciatic nerve; for motor block duration: extensor postural thrust
How it was run: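 Test compound (62.3 mmol/L) was injected near the sciatic nerve. Hind limbs were tested every 30 min until back to pre-test baseline. Sensory: paw withdrawal latency on a 55 °C hotplate, timed by stopwatch. Motor: extensor postural thrust in grams on a digital balance. Recovery was 50% of baseline.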

rats [3] = assay: CFA-induced chronic plantar inflammatory pain model; format: in vivo, rat; settings: 62.3 mmol/L, 0.2 mL subcutaneous at swollen foot
How it was run: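 Male SD rats (6–8 weeks, 250–300 g) under 1%–3% isoflurane had CFA injected into the right foot. Test compound (62.3 mmol/L, 0.2 mL) or equal-volume saline was given s.c. at the swollen site. Electronic von Frey stimulation to the side of the foot every 10 min after onset. Anesthesia failed when the value fell to half the limb-weight-to-baseline difference or below.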

rats [4] = assay: Plantar incisional pain model; format: in vivo, rat; settings: 0.2 mL near incision
How it was run: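 Rats with a plantar incision received test compound or saline, 0.2 mL, near the incision. Local anesthesia was assessed by von Frey stimulation of the lateral sole.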

[5] = tested on: NaV currents in rat dorsal root ganglion (DRG) neurons; assay: Whole-cell patch clamp, sodium current in DRG neurons; format: cell-based; settings: for IC50: F-11 rat/mouse fusion cell line, DRG neuron, read-out: IC50 sodium current
How it was run: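 Male rat DRG neurons (180–200 g donors) were dissociated with collagenase IV (2 mg/mL) then trypsin (10 mg/mL) for 30 min, plated on poly-L-lysine and grown in Neurobasal with FBS and B27. Whole-cell voltage clamp used 3–4 MΩ electrodes. I/V steps ran from −90 to +40 mV in 10 mV increments, 50 ms each.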

[6] = Systemic toxicity, intravenous; settings: ICR, mouse, in vivo
[7] = Systemic toxicity, subcutaneous injection; format: in vivo, rat; settings: Sprague-Dawley, rat, in vivo, sc
SD rats = assay: Systemic toxicity, subcutaneous injection; format: in vivo, rat; settings: TI = LD50/ED50, s.c.
rats [8] = assay: Gingival incision pain model; format: in vivo, rat
How it was run: (§1)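 Oral pain models in rats under 1%–3% isoflurane, with test compound given as local anesthetic. Food intake and body-weight change were measured on a precision balance over 24 h. Facial grooming was video-recorded for 1 h after dosing.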

[9] = tested on: NaV currents in rat trigeminal neuron (TG) neurons; assay: Whole-cell patch clamp, sodium current in TG neurons; format: cell-based
hERG channel = hERG channel (Homo sapiens, UniProt Q12809); assay: hERG potassium current inhibition; format: cell-based
in vitro [10] = format: in vitro ADME; settings: rat, microsomes, pH 7.4
in vitro [11] = format: in vitro ADME; settings: human, microsomes, pH 7.4
[12] = Pharmacokinetics after subcutaneous injection; format: in vivo; settings: male, Sprague-Dawley, rat, plasma, sc, 62.3 mmol/L
rats [13] = assay: Dental pulp injury pain model; format: in vivo, rat; settings: compared with AT
How it was run: as §1

rats [14] = assay: Tooth extraction pain model; format: in vivo, rat
How it was run: as §1

IL-1β, IL-6, TNFα = assay: LPS-induced inflammatory factor expression; format: cell-based, rat; settings: LPS 24 h, DRG neurons and PC12 cells; similar to LD, stronger than AT
NLRP3 inflammasome = NLRP3 inflammasome activation after LPS; format: cell-based, rat
How it was run: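 DRG neurons and NGF-differentiated PC12 cells, with LPS given before or together with test compound. ASC specks: 3% paraformaldehyde 15 min, 0.5% Triton X-100 15 min, 5% BSA 2 h, anti-ASC 1:200 overnight at 4 °C, secondary 1:500 1 h in the dark, DAPI, fluorescence microscopy. Western blot: PVDF, 5% milk 2 h, anti-NLRP3 and anti-caspase-1 1:1000 overnight at 4 °C.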

DRG neurons = assay: LPS-induced ROS production, cytoplasmic mtDNA release, 8-OHdG; format: cell-based, rat; settings: PC12 cells
rats [15] = assay: Local anesthetic toxicity, blood biochemistry and organ pathology; format: in vivo, rat
How it was run: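 Test compound was given in the rat sciatic nerve block model. Rats were killed at 7 and 14 days. Sciatic nerve and surrounding tissue were HE-stained and inflammatory cells counted in equal-sized areas (nerve:surrounding 1:1). Serum ALT, AST, LDH, α-HBDH, CREA and UREA were run on an automatic analyser. Heart, liver and kidney were HE-stained for pathology.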

Sequence of NaV1.5 (Q14524 whole entry): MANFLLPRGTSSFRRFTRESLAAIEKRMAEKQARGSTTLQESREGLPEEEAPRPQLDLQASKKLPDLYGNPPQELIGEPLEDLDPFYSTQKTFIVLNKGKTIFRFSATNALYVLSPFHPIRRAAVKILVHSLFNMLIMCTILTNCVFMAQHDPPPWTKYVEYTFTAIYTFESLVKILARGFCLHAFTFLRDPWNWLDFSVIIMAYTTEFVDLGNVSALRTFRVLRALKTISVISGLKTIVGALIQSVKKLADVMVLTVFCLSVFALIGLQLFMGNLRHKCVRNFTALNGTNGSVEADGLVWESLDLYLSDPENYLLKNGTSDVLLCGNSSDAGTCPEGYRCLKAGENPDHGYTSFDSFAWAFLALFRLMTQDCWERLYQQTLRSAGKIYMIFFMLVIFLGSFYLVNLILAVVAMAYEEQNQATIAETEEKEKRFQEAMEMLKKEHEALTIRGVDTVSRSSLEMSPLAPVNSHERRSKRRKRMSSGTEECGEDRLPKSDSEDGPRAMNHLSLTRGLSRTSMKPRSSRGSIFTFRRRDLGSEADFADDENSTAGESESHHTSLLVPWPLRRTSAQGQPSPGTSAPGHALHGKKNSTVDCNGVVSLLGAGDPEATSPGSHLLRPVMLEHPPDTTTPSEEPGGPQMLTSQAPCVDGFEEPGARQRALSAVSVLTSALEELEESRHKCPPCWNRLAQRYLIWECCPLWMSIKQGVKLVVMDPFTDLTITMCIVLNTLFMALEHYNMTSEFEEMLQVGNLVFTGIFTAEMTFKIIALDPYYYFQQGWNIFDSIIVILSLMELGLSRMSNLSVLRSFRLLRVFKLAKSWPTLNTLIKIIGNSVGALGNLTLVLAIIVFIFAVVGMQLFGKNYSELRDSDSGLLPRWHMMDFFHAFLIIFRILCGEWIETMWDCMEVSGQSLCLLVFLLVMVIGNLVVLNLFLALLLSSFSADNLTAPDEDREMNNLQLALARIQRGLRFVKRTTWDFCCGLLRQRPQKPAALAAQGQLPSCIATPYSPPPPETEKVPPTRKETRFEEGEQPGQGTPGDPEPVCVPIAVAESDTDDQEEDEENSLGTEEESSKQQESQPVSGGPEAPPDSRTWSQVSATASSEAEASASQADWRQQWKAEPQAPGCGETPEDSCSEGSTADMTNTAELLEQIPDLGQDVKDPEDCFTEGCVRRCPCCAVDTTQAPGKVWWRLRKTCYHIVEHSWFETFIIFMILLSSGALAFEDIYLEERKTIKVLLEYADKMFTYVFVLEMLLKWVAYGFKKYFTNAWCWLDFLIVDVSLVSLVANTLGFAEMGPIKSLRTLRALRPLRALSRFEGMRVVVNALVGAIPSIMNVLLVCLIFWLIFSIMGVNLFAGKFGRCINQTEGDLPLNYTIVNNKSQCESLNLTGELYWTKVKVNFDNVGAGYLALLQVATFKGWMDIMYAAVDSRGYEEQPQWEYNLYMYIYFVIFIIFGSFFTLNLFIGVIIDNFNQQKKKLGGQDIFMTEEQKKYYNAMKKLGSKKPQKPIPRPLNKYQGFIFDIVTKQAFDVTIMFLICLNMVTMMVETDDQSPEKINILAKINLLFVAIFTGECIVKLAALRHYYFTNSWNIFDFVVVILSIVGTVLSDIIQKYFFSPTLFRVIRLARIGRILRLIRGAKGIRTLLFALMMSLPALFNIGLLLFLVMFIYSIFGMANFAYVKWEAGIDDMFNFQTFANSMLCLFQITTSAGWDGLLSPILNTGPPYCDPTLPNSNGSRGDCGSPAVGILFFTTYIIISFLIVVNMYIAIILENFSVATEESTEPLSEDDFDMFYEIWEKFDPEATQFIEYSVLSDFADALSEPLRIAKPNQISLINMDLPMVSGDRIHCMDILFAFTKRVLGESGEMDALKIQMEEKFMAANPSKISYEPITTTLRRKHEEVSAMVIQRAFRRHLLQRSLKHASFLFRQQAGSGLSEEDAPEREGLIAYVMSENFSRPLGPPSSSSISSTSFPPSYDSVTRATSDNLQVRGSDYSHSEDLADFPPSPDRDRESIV
Sequence of hERG channel (Q12809 whole entry): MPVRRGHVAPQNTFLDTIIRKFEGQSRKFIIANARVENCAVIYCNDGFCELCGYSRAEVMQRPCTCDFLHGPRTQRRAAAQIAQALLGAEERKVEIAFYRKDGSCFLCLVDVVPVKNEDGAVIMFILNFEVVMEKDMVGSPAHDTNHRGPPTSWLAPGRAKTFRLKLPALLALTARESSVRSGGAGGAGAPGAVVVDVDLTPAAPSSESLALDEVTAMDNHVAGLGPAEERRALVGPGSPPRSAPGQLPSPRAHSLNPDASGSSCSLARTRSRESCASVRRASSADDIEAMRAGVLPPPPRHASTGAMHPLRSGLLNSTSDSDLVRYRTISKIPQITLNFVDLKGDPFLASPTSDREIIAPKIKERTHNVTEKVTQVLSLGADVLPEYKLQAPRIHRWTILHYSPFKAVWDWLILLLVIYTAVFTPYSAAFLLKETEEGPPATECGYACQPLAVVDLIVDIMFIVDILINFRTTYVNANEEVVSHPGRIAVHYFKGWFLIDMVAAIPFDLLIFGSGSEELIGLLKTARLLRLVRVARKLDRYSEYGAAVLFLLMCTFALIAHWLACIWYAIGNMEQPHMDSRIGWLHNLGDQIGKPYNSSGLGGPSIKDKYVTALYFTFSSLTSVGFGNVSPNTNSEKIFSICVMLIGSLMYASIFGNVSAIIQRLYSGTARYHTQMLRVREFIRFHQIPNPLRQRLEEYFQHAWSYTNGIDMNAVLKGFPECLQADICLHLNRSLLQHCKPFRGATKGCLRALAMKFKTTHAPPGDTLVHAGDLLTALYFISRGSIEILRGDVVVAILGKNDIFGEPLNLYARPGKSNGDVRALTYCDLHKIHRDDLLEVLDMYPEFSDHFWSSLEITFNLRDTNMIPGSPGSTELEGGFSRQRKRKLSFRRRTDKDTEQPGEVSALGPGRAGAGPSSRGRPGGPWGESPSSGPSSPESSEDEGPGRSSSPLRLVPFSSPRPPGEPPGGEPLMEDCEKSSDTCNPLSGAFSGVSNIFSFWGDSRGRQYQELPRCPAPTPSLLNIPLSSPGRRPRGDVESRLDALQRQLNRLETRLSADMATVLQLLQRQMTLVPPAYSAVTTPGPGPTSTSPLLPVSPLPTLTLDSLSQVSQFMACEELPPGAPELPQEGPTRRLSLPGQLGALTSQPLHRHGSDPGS

Row | Structure (SMILES) | k′ NaV1.5 (NaV1.5) | subcutaneous infiltration duration (rats [1]) [min] | motor block duration (rats [2]) [min] | duration of action (anesthesia) under CFA-induced chronic inflammation (rats [3]) [min] | anesthesia result in acute inflammation model through plantar incision (rats [4]) | IC50 [5] [µM] | LD50 [6] [mg/kg] | LD50 at 24 h [7] [mg/kg] | TI (SD rats) | face grooming frequency (rats [8]) | also measured
1 | CCCNC(C)C(=O)Nc1c(C)csc1C(=O)OC (stereo not drawn) [AT, Methyl 4-methyl-3-(2-(propylamino)propanamido)thiophene-2-carboxylate, reference compound] | 63 | 120 | 90 | 30 | underperformed | 71.2 ± 3.06 | 38.3 | 598 | 125.83 | significantly lowered | –
2 | CCCCN1CCN(C(C)C(=O)Nc2c(C)csc2C(=O)OC)CC1 (stereo not drawn) [AT-17, Methyl 3-(2-(4-butylpiperazin-1-yl)propanamido)-4-methylthiophene-2-carboxylate] | 22.4 | 400 | 260 | 83.3 | improved results | 31.6 ± 2.07 | 43.5 | 424 | 149.17 | significantly lowered | duration of effective sensory blockade (rats [2]; hotplate test): 200 min; reduction in the peak current compared to AT (I‒V relationship) ([5]; rat DRG neurons): 36.35%; reduction in peak current compared to AT (I‒V relationship) [9]: 10.56%; inhibition at 100 μM/L (hERG channel): 38%; half-life (in vitro [10]): 1.03 h; half-life (in vitro [11]): 1.25 h; AUC(0-t) [12]: 5550 ng·h/mL; Tmax [12]: 1 h; half-life [12]: 0.823 h; weight loss and pain-related decreases in food intake (rats [13]): more effective; recovery in body weight and food intake (rats [8]; compared with AT): more pronounced recovery; weight loss and food intake (rats [14]): significantly mitigating; inflammatory factors (IL-1β, IL-6, TNFα) expression (IL-1β, IL-6, TNFα): significantly inhibited; LPS-induced ASC speck formation (NLRP3 inflammasome; DRG neurons, PC12 cells): inhibits; NLRP3, ASC, and pro-Casp1 expression (NLRP3 inflammasome; LPS, acute and chronic conditions): modestly reduced; LPS-induced ROS production, cytoplasmic mtDNA release, and 8-OHdG levels (DRG neurons): reduced; ALT, AST, LDH, α-HBDH, CREA, UREA levels vs control group (rats [15]; rats, 7 days and 14 days post-administration): no marked differences; pathological assessment of heart, liver, and kidney vs control group (rats [15]; rats, local administration to the sciatic nerve): no significant pathological changes; number of inflammatory cells in tissues compared with AT (rats [15]; sciatic nerve block model, HE, ImageJ): significantly lower
